From PubChem
UCH37 inh – human UCH37 deubiquitinating enzyme inhibition. Q9Y5K5. purified proteasome/UCH37, Ub-AMC cleavage fluorescence. inhibition, % (concentration not given with the values). 0.33% of 330,000 active. AID 588478;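 active = mean inhibition over replicate wells above about 20%, limit read from the data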;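 also: 0% = compound-free wells with enzyme and 100% = wells lacking proteasome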
Target sequence (Q9Y5K5 whole entry, looked up): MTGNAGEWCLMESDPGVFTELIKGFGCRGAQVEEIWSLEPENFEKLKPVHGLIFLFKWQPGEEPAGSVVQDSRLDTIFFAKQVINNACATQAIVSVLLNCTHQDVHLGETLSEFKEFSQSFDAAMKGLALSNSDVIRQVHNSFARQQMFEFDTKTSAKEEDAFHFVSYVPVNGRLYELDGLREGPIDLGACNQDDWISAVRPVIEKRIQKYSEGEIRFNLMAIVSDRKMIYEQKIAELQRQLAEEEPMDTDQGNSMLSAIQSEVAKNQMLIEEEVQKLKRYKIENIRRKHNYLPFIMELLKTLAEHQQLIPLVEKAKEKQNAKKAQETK
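Signal – fluorescence, ex 355 nm, em 460 nm · System – Proteasome-bound UCH37 · Input – 0.15 nM proteasome as dispensed · Timing – 30 min preincubation with enzyme, 25 min cleavage at room temperature · Read-out basis – percent inhibition of cleavage signal versus uninhibited and no-proteasome wells · Medium – Tris-HCl pH 7.4 with ATP-MgCl2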
N-glyco inh – blocks N-linked glycosylation in D54 reporter cells | D54 ERlucT glycosylation luciferase reporter, 24 h; percent of 100 nM tunicamycin response | reporter increase, % at 12.5 µM | 0.23% of 360,000 active;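 active = mean luciferase reporter signal, scaled so untreated is 0 and the glycosylation-blocking control 100, at or above a set limit in every replicate; inconclusive = mean reaches the limit but not every replicate does; inactive = mean below the limit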;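 also: luciferase carries N-glycosylation sites so blocking glycosylation raises the light; 0% = median of neutral control wells and 100% = median of 100 nM tunicamycin wells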
MsrA act – bovine methionine sulfoxide reductase A activation. purified bovine MsrA, absorbance read-out. activation, % at 10.6 µM. 0.3% of 360,000 active; in the data active = activation above about 7.5%;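 also: 0% = vehicle and 100% = reference activator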
aDG glyco act – alpha-DG glycosylation activation | Pro5-aDG cells, alpha-DG glycosylation AlphaScreen (IIH6); 0% Pro5, 100% B10-LARGE cell signal | 0.22% of 360,000 active | activation, % at 10 µM | AID 624168;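 active = activation of at least 8% versus controls, or a plate z-score of at least 8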;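 also: Pro5 are CHO cells carrying HIG-tagged alpha-DG that lacks glycosylation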
MsrA inh – inhibits bovine methionine sulfoxide reductase A. 0.75% of 360,000 active. AID 651718. purified bovine MsrA, absorbance read-out. inhibition, % at 15.5 µM; in the data active = inhibition above about 4.5%;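 also: 0% = vehicle wells with enzyme and 100% = reference inhibitor wells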
Vif imaging – blocks HIV Vif function; HEK293T cells, Vif self-association by quenched fluorescence, imaging, 24 h; inhibition, % at 7.49 µM; 0.35% of 340,000 active; AID 602346; in the data active = inhibition above about 50%, passing the limit was not always enough; inconclusive = no clear call, values can overlap the other calls; inactive = below about 31%
UCH37 confirm – reconfirmed inhibitor of human deubiquitinase UCH37 | shares compounds with UCH37 inh | Proteasome-bound UCH37, Ub-AMC cleavage fluorescence | inhibition, % at 20 µM | 27% of 480 active | AID 624100;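 active = average inhibition over replicates above about 50%, so the earlier screening hit is confirmed, limit read from the data; inactive = the rest, counted as false positives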;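 also: based on cleavage rate fitted by regression over a 30 min kinetic read; 0% = proteasome plus Ub-AMC and 100% = Ub-AMC without proteasome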
* marks the source's active call; other numbers are inactive results; i = inactive; ? = inconclusive; / = no result given. Most compounds without a hit are left out; they make up all but 1.9% or so of the library.

SMILES | UCH37 inh | N-glyco inh | MsrA act | aDG glyco act | MsrA inh | Vif imaging | UCH37 confirm
S=c1[nH]nc(-c2ccccn2)n1N=Cc1ccco1 | 3.8 | / | / | / | / | / | /
O=C(CSC(=S)N1CCCCC1)c1ccccc1 | 39.2* | -19.0 | -14.2 | 0.1 | -2.1 | -14.7 | 12.3
CCC(CC)=NNc1ccc(S(N)(=O)=O)cc1[N+](=O)[O-] | 4.8 | -0.5 | -0.9 | 0.0 | -0.2 | -0.5 | /
O=C1C2C3CCCC3=C3CCCC3C2C(=O)N1c1ccc(F)cc1 (stereo unspecified) | 31.8* | -0.7 | -1.0 | -0.2 | -0.9 | 0.3 | 53.2*
O=C1Cc2ccccc2C(=O)N1Cc1cccc(Cl)c1 | 33.8* | 0.7 | -1.4 | -0.1 | 0.5 | -9.3 | 16.7
Cc1ccc(NC(=O)C2(C)CCN2Cc2ccc(OC(C)C)cc2)cc1 (stereo unspecified) | / | 0.6 | -4.5 | 0.1 | 1.7 | -3.5 | /
CN1CCN(C2=CC3=CC(=C(C#N)C#N)CCC3CC2)CC1 (stereo unspecified) | 26.0* | -1.0 | -3.6 | -0.3 | / | / | 14.6
CNC(=O)OCc1cccc(COC(=O)NC)n1 | 35.1* | -1.0 | 4.0 | -0.1 | -0.6 | -1.1 | 21.0
CCOC(=O)N1CCN(C(=O)CCN2C(=O)/C(=C\c3cccc(OC)c3)SC2=S)CC1 | 5.5 | 2.1 | -0.6 | 0.5 | -0.7 | 18.3 | /
CC1(C)OC(c2ccccc2)=C/C(=C/C=Nc2ccccc2)O1 | 48.0* | 2.0 | -0.1 | 0.0 | 3.6 | 21.1 | -18.3
CCOC(=O)c1c(-c2ccc(-c3ccccc3)cc2)csc1NC(=O)CNCCN(C)C | 25.1* | -4.9 | -7.1 | -0.5 | 0.4 | -2.2 | 83.7*
Cc1cc(NC(=O)Nc2ccccc2F)ccc1Br | 38.3* | -10.9 | -8.0 | 0.3 | -0.3 | -8.8 | 16.8
CC(CC(=O)Nc1cc(Cl)ccc1Cl)=NNC(=O)c1ccco1 | 1.5 | / | / | / | / | / | /
Cc1ccc(-c2nn3c(C)nnc3c3ccccc23)cc1S(=O)(=O)NCCN1CCOCC1 | -1.0 | 11.2 | -3.3 | -0.3 | 0.4 | 12.1 | /
Cc1ccccc1OCC(=O)ON=C(N)Cc1ccc(Cl)cc1 | 44.1* | / | / | / | / | / | 14.7
O=C(O)CSC(=S)N1CCCC1 | -0.6 | 0.2 | 1.1 | -0.1 | 2.4 | 3.5 | /
O=C(NN=Cc1ccc([N+](=O)[O-])o1)c1ccccc1NS(=O)(=O)c1cccs1 | 16.2 | / | / | / | / | / | /
CN(C)/C=C/C1=C([N+](=O)[O-])C(c2cccc([N+](=O)[O-])c2)NC(=O)N1 (stereo unspecified) | 26.5* | 1.1 | 1.9 | 0.0 | 0.4 | 3.3 | 20.7
COC(=O)/C(N=Nc1cccc(C(F)(F)F)c1)=C(\C)O | 43.3* | 1.2 | -0.1 | -0.4 | 2.6 | 2.5 | 15.6
Cc1ccc(CNC(=O)CON=Cc2ccc(C(C)(C)C)cc2)cc1 | 2.1 | / | / | / | / | / | /
Cc1cc(C)c(Nc2cc(S(=O)(=O)O)c(N)c3c2C(=O)c2ccccc2C3=O)c(C)c1 | 34.0* | -6.3 | -13.9 | -1.1 | 0.3 | 1.6 | 92.7*
CCOc1ccccc1NC(=O)CSc1c(C)n[nH]c1C | 36.4* | -0.4 | -1.4 | 0.1 | -0.2 | 0.6 | 8.3
CCOC(=O)NN=Cc1cc(OC)c(O)c(OC)c1 | -4.5 | / | / | / | / | / | /
COC(=O)c1cccc(-c2ccc(C(c3c(C)[nH][nH]c3=O)c3c(C)[nH][nH]c3=O)o2)c1 | 39.9* | ? | -4.1 | -0.3 | 1.4 | 4.7 | 57.4*
O=C1CCCC2=C1C1(CCCC1)N=C(Nc1nc3ccccc3o1)N2 | / | 13.9 | -2.9 | -0.3 | 1.0 | / | /
SMILES | UCH37 inh | N-glyco inh | MsrA act | aDG glyco act | MsrA inh | Vif imaging | UCH37 confirm
NC1=CC(=O)C(=O)c2ccccc21 | 44.0* | -8.3 | -1.4 | 0.4 | -0.1 | 18.5 | 58.3*
COc1cc2ccccc2cc1C(=O)N/N=C/c1cccs1 | / | 34.7* | -7.8 | -0.2 | 4.2 | 2.4 | /
Cc1ccc(C(=O)ON=Cc2ccc(N3CCCCC3)c([N+](=O)[O-])c2)cc1 | 40.4* | / | / | / | / | / | -2.2
COc1cccc(NC2=C(Cl)C(=O)OC2OC(=O)c2ccco2)c1 (stereo unspecified) | 37.3* | 2.5 | -2.6 | 0.1 | -0.3 | ? | 4.6
O=C1c2ccccc2-c2nc3ccccc3nc21 | 44.8* | 2.2 | 3.6 | 1.6 | -0.3 | -2.1 | 22.8
CCOC(=O)c1c(C)oc2c(F)c(F)c(F)c(F)c2c1=O | 7.1 | 30.5* | -7.6 | -0.2 | -0.6 | -5.0 | /
CC(C)(C)c1nnc(NN=Cc2ccccc2)n(N)c1=O | 4.9 | / | / | / | / | / | /
CCC(=NNC(=O)c1nnn(-c2nonc2N)c1-c1cccc(OC)c1)c1ccc(C)cc1 | -0.6 | / | / | / | / | / | /
O=C(CCN1C(=O)/C(=C/c2cccs2)SC1=S)Nc1ccc(C(=O)O)c(O)c1 | 25.8* | 0.0 | -1.2 | 0.0 | 0.5 | 9.4 | 18.0
O=C(O)COc1ccc(C=NNC(=O)/C(=C/C=C/c2ccccc2)NC(=O)c2ccccc2)cc1 | 18.2 | / | / | / | / | / | /
O=C(O)c1cccc(CN2C(=O)S/C(=C/c3ccccc3[N+](=O)[O-])C2=O)c1 | 79.7* | 1.1 | -2.3 | -0.1 | 3.4 | 1.3 | 34.9
Cc1ccc(NC2=C/C(=N/S(=O)(=O)c3cccs3)c3ccccc3C2=O)cc1C | / | 1.2 | -5.1 | 0.3 | -0.5 | -1.8 | /
C=CCOc1c(Br)cc(C=NO)cc1OCC | 2.3 | / | / | / | / | / | /
O=C(N/N=C\C=C\c1ccc([N+](=O)[O-])o1)c1cccs1 | / | 40.9* | 5.1 | 0.1 | 3.0 | 1.1 | /
CCC(C)Nc1nc(N)c([N+](=O)[O-])c(NCCO)n1 (stereo unspecified) | 17.1 | 3.2 | -4.8 | 0.0 | 3.2 | 3.7 | /
NS(=O)(=O)c1ccc(N=Nc2c[nH]c(=O)c(O)c2)cc1 | 32.9* | -2.8 | -0.2 | -0.1 | -0.1 | -8.3 | 39.7
CC(=O)Nc1nc(C)c(-c2csc(Nc3cccc([N+](=O)[O-])c3)n2)s1 | 4.7 | -8.2 | -11.7 | -0.4 | 1.0 | -3.3 | /
Cc1[nH][nH]c(=O)c1C(c1ccc(-c2ccc(Cl)c(C(=O)O)c2)o1)c1c(C)[nH][nH]c1=O | 30.1* | 6.9 | -2.0 | -0.3 | 2.8 | 0.7 | 44.3
CCOc1ccc(C(Nc2ccc(C)cc2)P2(=O)OCCCO2)cc1 (stereo unspecified) | 5.8 | 1.2 | 0.9 | 0.1 | 0.2 | 4.6 | /
CCOc1cc(C=NNC(=O)CCn2nc(C)cc2C)ccc1O | -2.1 | / | / | / | / | / | /
COC(=O)c1ccc(C(c2c(C)[nH][nH]c2=O)c2c(C)[nH][nH]c2=O)cc1 | 3.4 | 1.1 | -3.1 | -0.1 | 0.4 | 3.8 | /
NS(=O)(=O)c1ccc(NC(=O)c2ccc(S(=O)(=O)N3CCOCC3)o2)cc1 | 5.0 | -1.3 | -2.9 | -0.1 | -0.9 | 0.7 | /
COc1ccc(NC(=O)C2CCCCN2N)cc1OC (stereo unspecified) | 29.2* | 2.1 | -12.3 | -0.1 | -0.8 | 10.6 | 45.5
C[C@H](CO)N1C[C@H](C)[C@@H](CN(C)S(=O)(=O)c2ccccc2)Oc2c(NC(=O)CCC(F)(F)F)cccc2C1=O | -1.9 | 0.4 | -6.4 | -0.4 | -0.6 | 4.0 | /
